Assay results published in ChEMBL document CHEMBL1132628, “Quinuclidine inhibitors of 2,3-oxidosqualene cyclase-lanosterol synthase: optimization from lipid profiles” (J Med Chem, 1999).

molecular target: T1, Lanosterol synthase (Rattus norvegicus, UniProt P48450); assay: Inhibition of compound was measured on rat microsomal Oxidosqualene-lanosterol cyclase
T1 sequence (P48450 whole entry): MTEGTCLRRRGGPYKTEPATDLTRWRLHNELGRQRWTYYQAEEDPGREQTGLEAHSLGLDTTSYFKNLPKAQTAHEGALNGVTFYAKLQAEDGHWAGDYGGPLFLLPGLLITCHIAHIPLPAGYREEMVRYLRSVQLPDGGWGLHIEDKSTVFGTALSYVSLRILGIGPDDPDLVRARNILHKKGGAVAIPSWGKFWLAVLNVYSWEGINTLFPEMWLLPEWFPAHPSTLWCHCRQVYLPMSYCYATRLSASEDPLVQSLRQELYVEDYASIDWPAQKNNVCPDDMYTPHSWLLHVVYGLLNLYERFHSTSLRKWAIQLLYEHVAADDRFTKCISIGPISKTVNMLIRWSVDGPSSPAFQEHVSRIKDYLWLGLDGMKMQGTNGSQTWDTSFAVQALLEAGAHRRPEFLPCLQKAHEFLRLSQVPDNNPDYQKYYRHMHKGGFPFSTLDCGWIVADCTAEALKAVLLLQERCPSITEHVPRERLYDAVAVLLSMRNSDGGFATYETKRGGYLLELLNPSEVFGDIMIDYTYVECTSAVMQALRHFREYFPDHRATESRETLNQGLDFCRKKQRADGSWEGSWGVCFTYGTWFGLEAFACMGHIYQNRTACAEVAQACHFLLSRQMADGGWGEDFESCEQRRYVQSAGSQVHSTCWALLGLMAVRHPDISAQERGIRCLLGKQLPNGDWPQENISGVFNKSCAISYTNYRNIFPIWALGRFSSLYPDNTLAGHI
Outline: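 Rat liver microsomes diluted in 50 mM phosphate buffer pH 7.4 with tween; compounds from DMSO stocks (10^-4 M, serial tenfold dilutions) preincubated with microsomes 10 min at 37 °C, then cold plus radiolabelled oxidosqualene added, 1 h incubation. Stopped with ethanolic KOH, heated 80 °C 2 h, hexane-extracted; inhibition from radiolabelled product.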

For OC1(c2ccc(-c3ccccc3)cc2)CN2CCC1CC2 (centres undefined), which IC50 is on record?
The IC50 was greater than 100 nM.

With C=CCc1cc(CCC(=O)OCC)ccc1C#CC1(O)CN2CCC1CC2 (centres undefined) as the compound, how does the IC50 read?
Its IC50 is greater than 100 nM.

molecular target: T2, Squalene synthase (Rattus norvegicus, UniProt Q02769); assay: Compound was measured for the inhibition of rat microsomal squalene synthase enzyme
T2 sequence (Q02769 whole entry): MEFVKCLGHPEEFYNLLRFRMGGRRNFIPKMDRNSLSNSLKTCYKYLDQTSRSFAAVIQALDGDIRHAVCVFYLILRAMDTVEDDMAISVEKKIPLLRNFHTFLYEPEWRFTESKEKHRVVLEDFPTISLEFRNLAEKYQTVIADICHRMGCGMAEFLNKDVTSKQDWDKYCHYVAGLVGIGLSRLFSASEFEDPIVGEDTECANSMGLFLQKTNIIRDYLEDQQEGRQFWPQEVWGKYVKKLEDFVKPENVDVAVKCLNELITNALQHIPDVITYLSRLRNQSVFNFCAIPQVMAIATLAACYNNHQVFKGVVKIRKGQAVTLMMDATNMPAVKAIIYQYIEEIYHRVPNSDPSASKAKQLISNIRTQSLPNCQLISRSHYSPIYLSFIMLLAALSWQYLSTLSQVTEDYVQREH

For C=CCc1cc(CCC(=O)OCC)ccc1C#CC1(O)CN2CCC1CC2 (centres undefined), which IC50 is on record?
The IC50 was 6 nM.

molecular target: T3, Lanosterol synthase (Rattus norvegicus) (UniProt P48450); assay: The in vivo assay of compound for inhibition of cholesterol biosynthesis was measured on Oxidosqualene-lanosterol cyclase of rat at 5 mg/kg; assay type: functional, organism-based; design: dose 5 mg/kg
T3 sequence (whole entry): T1 sequence (P48450 whole entry)
Outline: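 Female rats (130 ± 20 g) on reverse lighting dosed orally in DMSO/HPMC; tritiated mevalonate (2.5 μCi) given 1 h later, rats killed after another 1 h. Liver extracts run on HPLC with radiodetection; peaks assigned against standard sterol intermediates' retention times; cholesterol synthesis inhibition from peak area, plus intermediate selectivity profile.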

For O=C(/C=C1\CN2CCC1CC2)c1ccc(C(=O)c2ccc(Br)cc2)cc1, which inhibition is on record?
Its inhibition is 84%.

O=C(c1ccc(Cl)cc1)c1ccc(OC2CN3CCC2CC3)cc1 (centres undefined) was tested. Which inhibition did it give?
Its inhibition is 92%.

molecular target: T3, Lanosterol synthase (Rattus norvegicus); assay: The in vivo assay of compound for inhibition of cholesterol biosynthesis was measured on Oxidosqualene-lanosterol cyclase of rat at 5 mg/kg

How did the inhibition turn out when O=C(c1ccc(Br)cc1)c1ccc(C#CC2(O)CN3CCC2CC3)cc1 (centres undefined) was run?
Its inhibition is 59%.

For O=C(c1ccc(C(F)(F)F)cc1)N1CCC(=Cc2ccc(C3=NCCO3)cc2)CC1, which inhibition is on record?
The inhibition was 98%.

With OC1(C#Cc2ccc(Sc3ccc(Br)cc3)cc2)CN2CCC1CC2 (centres undefined) as the compound, how does the inhibition read?
Its inhibition is 79%.

With O=S(=O)(c1ccc(Br)cc1)c1ccc(C#CC2(O)CN3CCC2CC3)cc1 (centres undefined) as the compound, how does the inhibition read?
Its inhibition is 94%.

For Brc1ccc(SC2CN3CCC2CC3)cc1 (centres undefined), which inhibition is on record?
The inhibition was 47%.

For [O-][S+](c1ccc(Br)cc1)c1ccc(C#CC2(O)CN3CCC2CC3)cc1 (centres undefined), which inhibition is on record?
Its inhibition is 83%.

For Brc1ccccc1SC1CN2CCC1CC2 (centres undefined), which inhibition is on record?
Its inhibition is less than 5%.

Which inhibition does the source give for OC1(C#Cc2ccc(Oc3ccc(Br)cc3)cc2)CN2CCC1CC2 (centres undefined) here?
The inhibition was 55%.

Which inhibition does the source give for Brc1cccc(SC2CN3CCC2CC3)c1 (centres undefined) here?
The inhibition was less than 5%.
